Source: PubChem BioAssay
C2C12 statin: suppression of simvastatin myotoxicity; C2C12 myotubes + simvastatin, ATP luminescence, 48 h; scaled: DMSO 0, geranylgeraniol control 100; rescue of ATP level, % at 7.49 µM; 330,000 tested, 0.78% active; AID 602340;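 active = mean ATP rescue above about 67%, or every replicate alone reaching that limit, limit read from the data, passing the limit was not always enough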;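 also: myotubes were challenged with 10 µM simvastatin during compound exposure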
rRNA inh HTS: selective bacterial rRNA inhibition in E. coli; E. coli WT GFP vs humanized-ribosome RFP mutants, fluorescence, 24 h; hits give low values; DMSO median 0, no signal -100; GFP signal change (wild-type ribosome), % (test concentration not listed); 350,000 tested, 1.6% active;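 active = significant combined selectivity score with lowered wild-type GFP, culture density cut under 30%, mutant RFP and density less affected; inactive = any of these conditions unmet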
FN deposition inh: fibronectin deposition inhibition; inhibition, % at 12.6 µM; 350,000 tested, 0.086% active; AH1F fibroblasts, Alexa488-fibronectin deposition fluorescence, overnight;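 active = mean inhibition across replicates of 30% or more, regardless of how many single replicates reach that level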
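Test system: AH1F fibroblast monolayer depositing Alexa488-labelled fibronectin into matrix. Input: 10000 cells per well. Technique: fluorescence, ex 485 nm, em 525 nm. Buffer or medium: DMEM plus 2% serum, read in PBS. Timing: 1 h cell adhesion before compound, then overnight fibronectin incubation. Compound: single dose, pinned. Read-out basis: inhibition from reduced deposited-fibronectin fluorescence.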
E-selectin induc: induces E-selectin expression in human endothelial cells; AID 686992; HUVEC E-selectin immunofluorescence imaging; normalized: neutral wells 0, TNF-alpha wells 100; P16581; 260,000 tested, 0.37% active; activation, % at 7.58 µM;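 active = mean E-selectin-positive cell signal at least 10% of the positive control, reached in at least 60% of replicates, without over 20% cell loss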
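Test system – human umbilical vein endothelial cells (HUVEC), E-selectin induction · Input – 3,000 HUVEC seeded per well · Buffer or medium – EGM-2, gelatin · Compound dosing – single-point compound dose · Detection – immunofluorescence imaging · Measure – percent E-selectin-positive cells · Controls – TNF-alpha high, DMSO low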
FGF22 binding: FGF22 (human) thermal shift binding | recombinant FGF22 thermal shift, SYPRO orange fluorescence; percent of sucrose octasulfate shift, DMSO zero | Q9HCT0 | 340,000 tested, 1.5% active | activity (Tm shift, normalised), % at 9.99 µM;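 active = mean Tm shift, scaled 0 neutral to 100 positive control, at about 1.3% or above, every replicate too, limit read from the data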
Target sequence (Q9HCT0 whole entry, looked up): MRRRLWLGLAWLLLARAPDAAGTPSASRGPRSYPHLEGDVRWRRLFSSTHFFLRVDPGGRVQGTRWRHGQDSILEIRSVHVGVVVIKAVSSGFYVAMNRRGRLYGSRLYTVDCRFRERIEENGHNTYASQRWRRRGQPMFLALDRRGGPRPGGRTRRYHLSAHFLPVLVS
SIRT5 block: blocks human SIRT5 desuccinylation of peptide. Purified SirT5, succinyl-peptide AMC, trypsin-coupled fluorescence. inhibition, % at 15 µM. 330,000 tested, 1.1% active. AID 652115; in the data active = inhibition above about 15%
Target sequence (Q9NXA8 whole entry, looked up): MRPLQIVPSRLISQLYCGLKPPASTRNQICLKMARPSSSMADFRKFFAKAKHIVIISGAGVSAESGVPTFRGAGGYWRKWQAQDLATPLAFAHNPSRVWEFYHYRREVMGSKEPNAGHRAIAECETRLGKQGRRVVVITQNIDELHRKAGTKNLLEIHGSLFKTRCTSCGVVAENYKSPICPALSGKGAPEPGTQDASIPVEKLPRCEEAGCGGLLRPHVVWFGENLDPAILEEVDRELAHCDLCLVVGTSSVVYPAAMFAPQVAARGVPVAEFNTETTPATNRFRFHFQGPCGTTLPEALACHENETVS
Numbers stand for hits; n = inactive; x = not tested or not shown. A selection: hits, their analogues and other compounds. The true share with any hit is near 4%.

SMILES | C2C12 statin | rRNA inh HTS | FN deposition inh | E-selectin induc | FGF22 binding | SIRT5 block
CCSc1ncc(/C=N/Nc2ccccc2)n1C | 92 | x | x | x | x | x
COCC(=O)Nc1ccc2c(c1)C(=O)N(C)C[C@H](OC)[C@H](C)CN(C(=O)c1ccccn1)[C@@H](C)CO2 | n | n | n | n | n | n
NC(=O)C1CC(=O)N(Cc2ccc3c(c2)OCO3)C(=Nc2ccccc2)S1 (centres undefined) | n | -18.0 | x | x | n | n
CSc1ncccc1C(=O)OCC(=O)NCc1ccc2c(c1)OCO2 | x | x | n | x | 43 | n
COCC(=O)N[C@@H]1C=C[C@@H](CC(=O)N2CCCCC2)O[C@H]1CO | n | x | x | x | n | n
CC(C)NC(=O)N(C)C[C@H]1Oc2c(N)cccc2C(=O)N(C)C[C@H]1C | x | n | n | x | x | x
Cc1[nH]c(=S)c(C#N)c(C)c1Cc1ccccc1 | x | n | n | n | n | n
COc1ccc2[nH]c3c(=O)n(Cc4ccc(C(=O)N5CCC(C(N)=O)CC5)cc4)c(=S)[nH]c3c2c1 | x | n | n | x | 43 | n
CCCNC(=O)c1ccc2c(=O)c(O)c(-c3ccc(C)cc3)[nH]c2c1 | n | n | x | n | n | n
C/C=C/c1ccc([C@H]2[C@H](CO)N3C(=O)CN(C(=O)c4ccncc4)C[C@@H]23)cc1 | x | n | n | n | x | n
COc1cc(C(=O)N2CCNCC2)cc(OC)c1OC | n | n | n | x | n | 21
CO[C@@H]1CN(C)C(=O)c2ccc(NC(=O)Nc3ccccc3)cc2OC[C@@H](C)N(C(C)=O)C[C@H]1C | x | n | n | n | n | 21.8
COc1ccccc1-c1noc2ncnc(Nc3ccc4c(c3)OCO4)c12 | n | n | n | n | n | x
C=CCNC(=O)CN1CCC(c2nc3cc(C)c(C)cc3[nH]2)CC1 | n | n | n | n | n | 18
COc1ccc(NC(=O)Nc2ccc3c(c2)C(=O)N([C@H](C)CO)C[C@@H](C)[C@H](CN(C)S(=O)(=O)c2ccc(OC)cc2)OCCCC[C@@H](C)O3)cc1 | x | n | n | n | n | x
COc1ccc(COn2c(=O)c(C)[n+]([O-])c3ccccc32)cc1OC | 106.4 | x | x | x | x | x
COc1ccc(S(=O)(=O)Nc2ccc3c(c2)C(=O)N([C@@H](C)CO)C[C@@H](C)[C@H](CN(C)C(=O)Nc2ccc(F)cc2)OCCCC[C@@H](C)O3)cc1 | n | n | x | n | 18.3 | n
Clc1ccc(C2=NCCN2)cc1 | x | n | n | n | n | 112
c1ccc(Cn2ncc3c(Nc4ccccc4)ncnc32)cc1 | n | -27.0 | n | n | n | n
COc1cccc(CN2CCN(C(=O)c3ccc(-c4ccccc4)cc3)CC2)c1OC | x | n | 32 | x | n | n
COc1cc(NC(=O)Cc2c(C(=O)O)n(C)c3ccccc23)cc(OC)c1OC | n | n | n | x | 43 | n
CCN(CC)C(=O)c1sc(N)c(C#N)c1C | 128 | x | x | x | x | x
O=S(=O)(Nc1nc2ccccc2nc1OCC(F)(F)F)c1cccs1 | n | n | n | n | 45.1 | n
c1ccc(N2CCN(c3nc(-c4cccs4)nc4ccccc34)CC2)cc1 | x | x | n | x | 43.4 | n
Cc1cc(/C=C(\C#N)C(=O)Nc2ccccc2)c(C)n1-c1ccc(C(=O)O)cc1 | n | n | n | x | n | n
SMILES | C2C12 statin | rRNA inh HTS | FN deposition inh | E-selectin induc | FGF22 binding | SIRT5 block
C[C@H](CO)N1C[C@H](C)[C@H](CN(C)Cc2ccc(Cl)c(Cl)c2)Oc2ccc(NC(=O)CCCCCC(=O)Nc3ccccc3N)cc2C1=O | n | n | x | n | n | 24.5
O=C(C[C@@H]1CC[C@H](NC(=O)CCN2CCCCC2)[C@H](CO)O1)NCc1ccc(Cl)c(Cl)c1 | n | n | n | n | n | n
CC(C)NC(=O)Nc1cccc2c1O[C@H](CN(C)C(=O)OC(C)(C)C)[C@@H](C)CN(C)C2=O | x | n | n | x | x | x
CS(=O)(=O)N1CCN(c2ccc(NC(=O)COc3ccccc3)cc2)CC1 | x | n | n | x | n | x
CC1CCN(C(=O)CNS(=O)(=O)c2ccc(Br)s2)CC1 | n | n | x | x | x | n
Cc1cc(Cl)nc(-n2nc(C)cc2C)n1 | x | -32 | n | n | x | n
Clc1ccccc1C=NNc1ccccn1 | n | n | n | n | n | n
CC(=O)Nc1cccc(NC(=O)c2ccc(COc3ccccc3)cc2)c1 | n | n | n | n | 42.9 | x
COc1ccc(-c2c(C(=O)c3ccccc3)[nH]c(N)c2C(N)=O)cc1OC | x | n | n | n | n | n
CNC(=O)C[C@H]1CC[C@@H]2[C@H](COc3ccc(NC(=O)Nc4ccc(C)cc4)cc3C(=O)N2C)O1 | n | n | n | n | n | n
O=C1CC(c2ccc3c(c2)OCO3)c2cc3c(cc2N1)OCCO3 (centres undefined) | n | x | x | x | x | x
COc1ccccc1N1CCN(C(=O)c2[nH]c(C(F)(F)F)nc2-c2ccccc2)CC1 | n | n | n | n | n | n
COc1ccc(/C=C(\C#N)C(=O)OCC(=O)NC2CC2)cc1 | x | n | n | x | 44 | n
CCCCSc1n[nH]c(=S)c2nc[nH]c12 | n | x | n | n | 43 | x
CC(C)NC(=O)Nc1ccc2c(c1)C(=O)N([C@H](C)CO)C[C@@H](C)[C@@H](CN(C)Cc1ccc(C(F)(F)F)cc1)OCCCC[C@H](C)O2 | x | n | n | x | n | n
O=C(C[C@H]1C[C@H]2c3cc(NC(=O)C4CCC4)ccc3O[C@H]2[C@H](CO)O1)NCc1ccc(-c2ccccc2)cc1 | n | n | n | n | n | n
CCNC(=O)C[C@@H]1CC[C@@H]2[C@@H](COc3ccc(NC(=O)Nc4ccccc4OC)cc3C(=O)N2C)O1 | n | n | n | n | n | n
CCN(CC)CCCNC(=S)N1CCN(c2nc(-c3ccccc3)cs2)CC1 | n | -21.8 | n | x | n | n
CN(C)C(=O)c1cccc(-c2ccc([C@H]3[C@H]4CN(CC5CCOCC5)CCCCN4[C@H]3CO)cc2)c1 | n | n | n | n | n | n
Cc1ccc(NC(=O)C(OC(=O)c2ccc(F)cc2)c2ccccc2)cc1Cl (centres undefined) | x | n | n | n | n | n
COC(=O)c1c(-c2ccc(F)cc2)csc1NC(=O)C1CCCO1 (centres undefined) | x | n | x | n | n | x
C[C@@H]1CCCCO[C@@H](CN(C)S(=O)(=O)c2cccs2)[C@H](C)CN([C@@H](C)CO)C(=O)c2cc(NC(=O)Nc3ccc(F)cc3)ccc2O1 | 84 | n | x | n | n | n
Cc1cccc(-c2c3c(=O)n(C)c(=O)n(C)c3cn2-c2ccccc2O)c1 | n | x | x | x | x | x
O=C1/C(=C/c2cccs2)SC(=S)N1c1cccc(O)c1 | n | n | n | 51.7 | n | n
C[C@H](CO)N1C[C@H](C)[C@H](CN(C)Cc2ccncc2)Oc2cc(Br)ccc2S1(=O)=O | n | n | n | x | n | 15.2
COc1ccc(C)cc1NS(=O)(=O)c1cn(C)nc1C | x | n | n | n | 43 | n
CCC(=O)N(C)C[C@@H]1Oc2ncc(C#Cc3ccccc3)cc2C(=O)N([C@H](C)CO)C[C@H]1C | n | n | n | n | n | n
